Here are results for 3 molecules from publication PMC11752056 (Chemical Science, 2025).

One assay has as its target T1, 14-3-3σ (Homo sapiens, UniProt P31947).
T1 sequence (P31947 1-231 limits assumed): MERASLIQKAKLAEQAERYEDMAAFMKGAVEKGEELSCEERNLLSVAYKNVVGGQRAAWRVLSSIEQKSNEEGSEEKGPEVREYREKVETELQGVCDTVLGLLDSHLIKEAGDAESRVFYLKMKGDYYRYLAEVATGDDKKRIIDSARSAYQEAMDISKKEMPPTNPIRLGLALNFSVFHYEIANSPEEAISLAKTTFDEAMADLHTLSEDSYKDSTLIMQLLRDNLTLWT
Kind of assay: Intact MS conjugation of compound to 14-3-3σ. In kind it is biochemical. Conditions: 14-3-3σ : cyclohexenone : NEM 1:10:10, overnight, 10 °C, BTP buffer pH 7. A digest of the protocol:
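Recombinant full-length 14-3-3σ (8 μM) was incubated overnight with 10 eq. (80 μM) of compound, with or without peptide, in 20 mM BTP buffer at pH 7 and 10 °C. Protein species (unmodified, conjugated, crosslinked) were read from deconvoluted intact mass spectra and expressed as percentage conjugation or crosslinking.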

The conditions of assay [1]: L-cysteine–maleimide conjugation; cited from earlier work.
Assay [2] concerns the target the peptide panel (mutated B-Raf peptides: +5 mutants and histidine scan). Description: fluorescence polarisation.

In the case of `CCN1C(=O)C=CC1=O` [NEM, N-ethylmaleimide], at 14-3-3σ, the “conjugate formed on co-incubation of cyclohexenone and NEM” value was “exclusively the 14-3-3σ–NEM conjugate”. In the case of `O=C1C=CC(=O)N1` [maleimide], in assay [1], the “reaction rate (k2)” value was 17.6 ± 0.9 × 10^3 M^−1 s^−1.

B1: 14-3-3σ (natural protein)
chain: T1 sequence (P31947 1-231 limits assumed)
The term Kd denotes the constant that tells how readily two partners part at equilibrium. Low values mean tighter binding, high ones weaker binding. B1 registered a Kd in assay [2] of 1.8 to 135 µM.
